Measured values reported in ChEMBL document CHEMBL1141297, “Bioactive p-terphenyl derivatives from a Cordyceps-colonizing isolate of Gliocladium sp” (J Nat Prod, 2007).
Values after ≈ are worked out from the molar mass of the structure shown. Active and inactive are the calls of the source. No cut-off for these calls is given here.

Experiments:
Enterococcus faecalis = experiment: Antimicrobial activity against Enterococcus faecalis ATCC 19433 at 100 ug/disk after 24 hrs; assay type: functional, organism-based
Method in brief: (§1)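 Bacteria were grown on Mueller-Hinton agar. 6 mm paper disks carrying 100 µg compound were placed on the agar surface and plates were incubated at 37 °C for 24 h. The read-out was the presence and diameter of the inhibition zone, with a ciprofloxacin disk (100 µg) as reference.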

Streptococcus mutans = experiment: Antimicrobial activity against Streptococcus mutans ATCC 25175 at 100 ug/disk after 24 hrs; assay type: functional, organism-based; method in brief: as §1
Aspergillus fumigatus = experiment: Antifungal activity against Aspergillus fumigatus ATCC 10894 at 100 ug/disk after 48 hrs
HCT-116 = experiment: Growth inhibition of human HCT116 cells after 4 hrs by MTT assay; assay type: functional, cell-based; details: HCT-116, 4 h
Method in brief: (§2)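 MTT viability: 10⁴ cells/well attached overnight, then exposed to serial dilutions (from a 10 mg/mL DMSO stock) in medium, with 0.2% DMSO vehicle, for 4 h at 37 °C, 5% CO₂. Medium was then changed to fresh DMEM, followed by MTT (0.5 mg/mL) for 3 h at 37 °C in the dark. Formazan was dissolved in DMSO and read at 540 nm to give IC50.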

Micrococcus luteus = experiment: Antimicrobial activity against Sarcina lutea CMCC B28001 at 100 ug/disk after 24 hrs; assay type: functional, organism-based; method in brief: as §1
Staphylococcus aureus [1] = experiment: Antimicrobial activity against Staphylococcus aureus ATCC 6538 at 100 ug/disk after 48 hrs; assay type: functional; details: ATCC 6538, 48 h, read-out: IZ
HeLa = experiment: Growth inhibition of human HeLa cells after 4 hrs by MTT assay; assay type: functional, cell-based; method in brief: as §2
Geotrichum candidum = experiment: Antifungal activity against Geotrichum candidum AS2.498 at 100 ug/disk after 48 hrs
Staphylococcus aureus [2] = experiment: Antimicrobial activity against Staphylococcus aureus ATCC 6538 after 24 hrs by broth dilution assay; assay type: functional; details: ATCC 6538, 24 h
Candida albicans = experiment: Antifungal activity against Candida albicans ATCC 10231 at 100 ug/disk after 48 hrs

COC1=C(c2ccc(OC)cc2)C(=O)[C@H](O)[C@@](O)(c2ccc(OC)cc2)C1 [GLIOCLADININ A]
Activity (Enterococcus faecalis): inactive
Activity (Streptococcus mutans): inactive
Activity (Aspergillus fumigatus): inactive
IC50 (HCT-116): > 270 µM
Activity (Micrococcus luteus): inactive
zone of inhibition at 100 µg/disc (Staphylococcus aureus [1]): 15 mm
IC50 (HeLa): 54 µM
Activity (Geotrichum candidum): inactive
MIC (Staphylococcus aureus [2]): 270 µM (≈ 100 µg/mL)
Activity (Candida albicans): inactive

COc1ccc(-c2cc(O)c(-c3ccc(OC)cc3)c(O)c2O[C@@H]2O[C@H](CO)[C@@H](O)[C@H](O)[C@H]2O)cc1 [GLIOCLADININ B]
Activity (Enterococcus faecalis): inactive
Activity (Streptococcus mutans): inactive
Activity (Aspergillus fumigatus): inactive
IC50 (HCT-116): 80 µM
Activity (Micrococcus luteus): inactive
zone of inhibition at 100 µg/disc (Staphylococcus aureus [1]): 20 mm
IC50 (HeLa): 40 µM
Activity (Geotrichum candidum): inactive
MIC (Staphylococcus aureus [2]): 130 µM (≈ 65.1 µg/mL)
Activity (Candida albicans): inactive

O=C(O)c1cn(C2CC2)c2cc(N3CCNCC3)c(F)cc2c1=O [CIPROFLOXACIN]
zone of inhibition at 100 µg/disc (Staphylococcus aureus [1]): 35 mm
